From ChEMBL document CHEMBL1133101, “7-Methyl-6,7,8,9,14,15-hexahydro-5H-benz[d]indolo[2,3-g]azecine: a new heterocyclic system and a new lead compound for dopamine receptor antagonists” (J Med Chem, 2000) come the findings set out here.

The target of assay [1] is Serotonin 2 (5-HT2) receptor (Rattus norvegicus) (UniProt P30994+P08909+P14842). Put plainly: Percent decrease in 5-hydroxytryptamine 2 receptor binding using ketanserin. In kind it is protein assay. Details: scale not given: the % may be the effect or the level left. Put shortly:
(§1)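 Preliminary screen of receptors isolated from rat or pig tissues, run with minor changes to standard procedures. Each compound was tested at a single fixed concentration for each receptor. The read-out was the percent decrease in binding of the named radioligand.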

Assay [2] in a line: Percent decrease in Bradykinin receptor binding. Details: concentration or dose not given beside the values. In outline: as §1
Assay [3] in a line: % Decrease of adenosine carrier-receptor -bound radioactivity using NBTI as a radioligand. Details: concentration or dose not given beside the values. In outline: as §1
Assay [4] addresses Angiotensin II receptor (Homo sapiens) (UniProt P30556+P50052). The assay can be described thus: Percent decrease of Angiotensin II receptor binding. Further details: concentration or dose not given beside the values. Type of assay: protein assay. Put shortly:
as §1

Assay [5] concerns the target Glutamate [NMDA] receptor (Homo sapiens) (UniProt Q05586+Q12879+Q13224+O15399+O60391+Q14957+Q8TCU5). The assay can be described thus: Percent decrease of N-methyl-D-aspartate glutamate receptor binding using MK-801. Type of assay: protein-complex assay. Further details: concentration or dose not given beside the values. Put shortly: as §1
In assay [6] the target is T1, Adenosine receptor A1 (Homo sapiens) (UniProt P30542).
T1 sequence (whole entry): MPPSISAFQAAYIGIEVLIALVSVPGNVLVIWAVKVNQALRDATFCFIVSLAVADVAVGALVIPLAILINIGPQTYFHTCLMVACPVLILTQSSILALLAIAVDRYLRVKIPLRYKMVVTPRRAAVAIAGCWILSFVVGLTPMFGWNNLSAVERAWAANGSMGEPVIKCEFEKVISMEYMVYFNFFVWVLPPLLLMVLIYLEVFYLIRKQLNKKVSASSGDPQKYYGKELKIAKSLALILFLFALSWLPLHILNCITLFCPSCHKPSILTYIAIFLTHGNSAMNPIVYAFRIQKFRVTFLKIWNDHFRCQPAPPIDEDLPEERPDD
Put plainly: Percent decrease in adenosine-A1-receptor binding using CPDPX. Details: scale not given: the % may be the effect or the level left. Put shortly:
as §1

Assay [7] can be described thus: % Decrease of Phorbol Diester Receptor -bound radioactivity using PDBU as a radioligand. Further details: scale not given: the % may be the effect or the level left. In outline: as §1
For assay [8], the target named is T2, Adrenergic receptor alpha-1 (Homo sapiens, UniProt P35348+P25100+P35368).
T2 sequence (P35348 whole entry): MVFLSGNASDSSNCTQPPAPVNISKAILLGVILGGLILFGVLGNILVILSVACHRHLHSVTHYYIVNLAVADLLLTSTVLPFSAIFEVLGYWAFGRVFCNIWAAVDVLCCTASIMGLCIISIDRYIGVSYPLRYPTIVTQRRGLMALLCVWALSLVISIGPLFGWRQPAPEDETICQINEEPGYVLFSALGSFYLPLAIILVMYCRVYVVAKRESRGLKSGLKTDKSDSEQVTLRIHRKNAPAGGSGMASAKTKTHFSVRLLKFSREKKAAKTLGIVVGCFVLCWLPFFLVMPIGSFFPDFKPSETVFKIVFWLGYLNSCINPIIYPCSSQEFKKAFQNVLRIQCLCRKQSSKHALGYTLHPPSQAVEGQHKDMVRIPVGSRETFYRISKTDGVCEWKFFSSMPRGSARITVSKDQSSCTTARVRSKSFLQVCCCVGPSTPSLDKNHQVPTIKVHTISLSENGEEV
T2 sequence (P25100 whole entry): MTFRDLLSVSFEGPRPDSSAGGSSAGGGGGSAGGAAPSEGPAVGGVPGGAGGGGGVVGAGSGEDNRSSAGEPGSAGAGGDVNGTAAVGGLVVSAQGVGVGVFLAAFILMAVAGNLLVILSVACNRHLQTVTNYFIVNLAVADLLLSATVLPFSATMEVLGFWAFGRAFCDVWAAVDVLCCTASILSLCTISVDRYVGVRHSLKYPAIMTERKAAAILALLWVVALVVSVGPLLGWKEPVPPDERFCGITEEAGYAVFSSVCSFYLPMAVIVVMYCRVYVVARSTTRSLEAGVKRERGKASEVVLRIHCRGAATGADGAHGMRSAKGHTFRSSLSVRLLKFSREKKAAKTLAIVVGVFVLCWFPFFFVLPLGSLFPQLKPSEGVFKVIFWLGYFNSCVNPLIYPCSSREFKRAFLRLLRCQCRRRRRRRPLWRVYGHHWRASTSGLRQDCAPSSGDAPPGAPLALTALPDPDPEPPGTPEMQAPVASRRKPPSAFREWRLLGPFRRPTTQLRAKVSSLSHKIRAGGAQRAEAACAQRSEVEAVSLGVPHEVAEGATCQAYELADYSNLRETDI
T2 sequence (P35368 whole entry): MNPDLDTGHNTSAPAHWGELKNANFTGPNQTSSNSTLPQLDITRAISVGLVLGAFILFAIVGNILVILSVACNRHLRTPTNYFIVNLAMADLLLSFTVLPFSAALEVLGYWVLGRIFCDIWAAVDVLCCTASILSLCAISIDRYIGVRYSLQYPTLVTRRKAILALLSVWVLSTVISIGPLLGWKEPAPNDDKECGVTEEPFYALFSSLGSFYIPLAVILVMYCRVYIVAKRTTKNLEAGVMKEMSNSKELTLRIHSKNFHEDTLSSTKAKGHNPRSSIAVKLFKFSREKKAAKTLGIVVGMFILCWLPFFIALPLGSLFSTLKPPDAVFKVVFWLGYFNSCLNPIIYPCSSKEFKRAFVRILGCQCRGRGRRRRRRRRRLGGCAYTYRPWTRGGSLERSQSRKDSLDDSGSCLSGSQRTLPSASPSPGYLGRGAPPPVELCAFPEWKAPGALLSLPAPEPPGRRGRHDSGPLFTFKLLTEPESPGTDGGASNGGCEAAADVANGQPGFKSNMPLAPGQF
Put plainly: Binding affinity against Alpha-1 adrenergic receptor. In kind it is protein assay.

Assay [9] deals with Sulfonylurea receptors; K-ATP channels (Homo sapiens) (UniProt Q14654+O60706+Q09428+Q15842). Put plainly: Percent inhibition of glibenclamide binding to K+ channel. In kind it is protein-complex assay. Further details: concentration or dose not given beside the values. Put shortly: as §1
The nature of assay [10]: Percent decrease of Endothelin receptor binding using [125I]sarafotoxin. Further details: concentration or dose not given beside the values.
The target in assay [11] is T3, Muscarinic acetylcholine receptor M1 (Homo sapiens) (UniProt P11229).
T3 sequence (whole entry): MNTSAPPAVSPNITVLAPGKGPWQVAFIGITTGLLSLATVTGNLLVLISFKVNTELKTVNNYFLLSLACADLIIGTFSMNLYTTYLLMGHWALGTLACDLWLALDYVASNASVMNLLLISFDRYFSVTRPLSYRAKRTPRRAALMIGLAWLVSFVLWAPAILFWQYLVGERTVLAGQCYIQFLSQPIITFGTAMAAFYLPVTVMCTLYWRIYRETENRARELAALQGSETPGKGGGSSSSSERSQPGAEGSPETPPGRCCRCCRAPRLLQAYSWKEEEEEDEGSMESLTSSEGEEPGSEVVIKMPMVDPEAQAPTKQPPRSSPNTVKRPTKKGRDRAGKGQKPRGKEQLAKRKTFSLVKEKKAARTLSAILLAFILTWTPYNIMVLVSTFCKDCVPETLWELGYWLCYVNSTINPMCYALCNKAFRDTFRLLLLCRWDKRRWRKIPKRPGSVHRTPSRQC
The assay can be described thus: Percent decrease of Muscarinic acetylcholine receptor M1 binding using pirenzepine. Further details: scale not given: the % may be the effect or the level left. In outline:
as §1

Sequence of Serotonin 2 (5-HT2) receptor (Rattus norvegicus) (P08909 whole entry, looked up): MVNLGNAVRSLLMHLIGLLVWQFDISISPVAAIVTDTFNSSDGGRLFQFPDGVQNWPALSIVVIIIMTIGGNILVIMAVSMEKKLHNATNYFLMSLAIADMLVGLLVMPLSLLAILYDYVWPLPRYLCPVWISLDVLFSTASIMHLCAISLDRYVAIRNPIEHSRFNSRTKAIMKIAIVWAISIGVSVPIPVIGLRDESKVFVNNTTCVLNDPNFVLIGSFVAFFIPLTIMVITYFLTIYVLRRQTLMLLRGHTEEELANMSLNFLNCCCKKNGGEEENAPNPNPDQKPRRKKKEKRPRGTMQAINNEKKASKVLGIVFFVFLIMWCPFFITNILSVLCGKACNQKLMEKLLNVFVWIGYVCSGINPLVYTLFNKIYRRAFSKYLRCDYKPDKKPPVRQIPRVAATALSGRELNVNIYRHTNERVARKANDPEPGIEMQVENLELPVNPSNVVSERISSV
Sequence of Serotonin 2 (5-HT2) receptor (Rattus norvegicus) (P14842 whole entry, looked up): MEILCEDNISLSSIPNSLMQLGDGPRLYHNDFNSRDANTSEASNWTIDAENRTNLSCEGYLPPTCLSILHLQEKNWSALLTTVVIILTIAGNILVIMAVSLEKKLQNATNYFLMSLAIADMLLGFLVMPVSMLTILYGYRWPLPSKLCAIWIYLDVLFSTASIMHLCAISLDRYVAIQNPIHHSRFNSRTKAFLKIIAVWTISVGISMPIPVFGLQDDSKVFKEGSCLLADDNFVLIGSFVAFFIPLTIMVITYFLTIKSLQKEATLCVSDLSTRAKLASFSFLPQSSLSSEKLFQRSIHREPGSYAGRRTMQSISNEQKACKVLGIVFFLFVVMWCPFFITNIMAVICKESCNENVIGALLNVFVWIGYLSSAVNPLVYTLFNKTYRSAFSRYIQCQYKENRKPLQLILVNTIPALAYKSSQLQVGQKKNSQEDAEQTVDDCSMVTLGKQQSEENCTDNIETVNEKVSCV
Sequence of Serotonin 2 (5-HT2) receptor (Rattus norvegicus) (P30994 whole entry, looked up): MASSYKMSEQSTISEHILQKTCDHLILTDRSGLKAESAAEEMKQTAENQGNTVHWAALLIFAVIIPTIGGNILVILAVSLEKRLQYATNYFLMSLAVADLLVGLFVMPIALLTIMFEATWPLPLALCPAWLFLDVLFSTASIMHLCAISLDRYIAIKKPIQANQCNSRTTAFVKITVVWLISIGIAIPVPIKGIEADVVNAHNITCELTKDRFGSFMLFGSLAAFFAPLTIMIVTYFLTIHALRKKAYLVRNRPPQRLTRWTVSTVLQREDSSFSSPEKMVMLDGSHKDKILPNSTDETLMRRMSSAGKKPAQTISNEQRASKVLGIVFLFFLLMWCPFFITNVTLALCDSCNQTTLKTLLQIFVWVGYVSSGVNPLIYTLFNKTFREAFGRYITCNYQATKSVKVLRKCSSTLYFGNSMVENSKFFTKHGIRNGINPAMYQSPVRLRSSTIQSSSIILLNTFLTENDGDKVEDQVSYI

For orientation: Ki means a dissociation constant, usually derived from enzyme kinetics or from competition with a known ligand. For `c1ccc2c3c([nH]c2c1)C1c2[nH]c4ccccc4c2CCN1CC3`, the Activity in assay [1] was -52%; in [2], 2%; in assay [3], 1%; in assay [4] it was 0%; in [5], -52%; in assay [6], 17%. In addition, the Activity in assay [7] was -15%; in assay [9], 7%; in assay [10], 1%; in assay [11], -18%. The inhibition constant (Ki) in assay [8] is on record as 76 nM.

Turning to `CN1CCc2ccccc2Cc2[nH]c3ccccc3c2CC1`, the Activity is -2% in assay [2]; -14% in assay [3]; 6% in assay [4]; -18% in [5]; 0% in assay [7]; 10% in assay [9]. For the same molecule, the Activity in assay [10] is 0%; in assay [11], -9%. The molecule also registered a Ki in assay [8] of 11 nM.

As for `COc1cc2c(cc1OC)C1c3[nH]c4ccccc4c3CCN1CC2` (configuration not stated), the Activity in [1] is -32%; in [2] it was 9%; in assay [3], -17%; in assay [4], 6%; in assay [5], -14%; in assay [6], 26%. The Activity in assay [7] is -9%; in assay [9], 11%; in [10], 0%; in [11] it was -11%. The molecule also yielded a Ki in assay [8] of 17 nM.

As for `c1ccc2c(c1)CCN1CCc3c([nH]c4ccccc34)C21` (configuration not stated), the Activity in assay [1] is -41%; in [2], -2%; in [3] it was -29%; in assay [4] it was 0%; in assay [5] it was -33%; in assay [6], 13%. Besides, the Activity in assay [7] was -6%; in assay [9], 12%; in [10], -1%; in assay [11], -22%. This molecule also had a Ki in assay [8] of 79 nM.
